Assay [1] has as its system K562. The assay can be described thus: Antiproliferative activity against human K562 cells after 72 hrs by CellTiter-Glo assay. To be noted: K562, 72 h. It counts as functional, cell-based. The essentials:
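K562 leukemia cells exposed to increasing concentrations for 72 h; growth and viability read by CellTiter-Glo luminescence.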

The species entered for assay [2] is Homo sapiens. Put plainly: Inhibition of human recombinant NAE assessed as inhibition of NEDD8-UbcH12 complex formation at 1 nM after 1.5 hrs by Western blot analysis. In short, it runs like this:
(§1)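 Cell-free gel assay. Purified human recombinant E1 incubated with its matching Ub/Ubl and E2 in 50 mM HEPES pH 7.4, 5 mM MgCl2, 1–20 μM ATP. Inhibitor at 0, 0.001, 0.01, 0.1, 1 or 10 μM, 1.5 h at room temperature. Products resolved by SDS-PAGE, immunoblotted and detected by ECL; densitometry used for semiquantitation.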
Background: A western blot detects proteins with antibodies after separation by electrophoresis.

For assay [3], the species on record is Homo sapiens. Put plainly: Inhibition of human recombinant UAE assessed as inhibition of UbcH6-Ub complex formation at 0.001 to 10 uM after 1.5 hrs by Western blot analysis. The essentials: as §1
In assay [4] the target is Death-associated protein kinase 1 (Homo sapiens) (UniProt P53355). The assay can be described thus: Inhibition of DAPK1 assessed as remaining activity at 0.1 uM by radiolabeled kinase assay relative to control.
The target of assay [5] is T1, NEDD8-activating enzyme E1 catalytic subunit (Homo sapiens) (UniProt Q8TBC4).
T1 sequence (whole entry): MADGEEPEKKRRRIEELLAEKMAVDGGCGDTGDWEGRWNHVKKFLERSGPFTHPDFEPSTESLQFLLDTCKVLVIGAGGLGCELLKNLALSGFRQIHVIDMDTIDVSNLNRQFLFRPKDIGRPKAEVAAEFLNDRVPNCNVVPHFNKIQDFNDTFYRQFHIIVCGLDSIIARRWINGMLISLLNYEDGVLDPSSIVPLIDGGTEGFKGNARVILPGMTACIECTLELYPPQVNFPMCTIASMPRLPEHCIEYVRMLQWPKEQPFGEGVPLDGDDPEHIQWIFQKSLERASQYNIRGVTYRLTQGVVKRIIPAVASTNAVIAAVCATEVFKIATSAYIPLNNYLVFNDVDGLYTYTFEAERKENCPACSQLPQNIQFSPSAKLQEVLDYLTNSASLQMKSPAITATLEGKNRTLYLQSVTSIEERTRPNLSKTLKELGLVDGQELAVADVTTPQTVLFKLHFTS
The assay can be described thus: Inhibition of UBA3-mediated NEDD8 activation at […] after 1.5 hrs by Western blot analysis.

The target in assay [6] is Cyclin-dependent kinase 1/cyclin B1 (Homo sapiens) (UniProt P06493+P14635). Put plainly: Inhibition of CDK1/cyclin B assessed as remaining activity at 0.1 uM by radiolabeled kinase assay relative to control. The class given is protein-complex assay.
For assay [7], the target named is T2, NEDD8-activating enzyme E1 regulatory subunit (Homo sapiens) (UniProt Q13564).
T2 sequence (whole entry): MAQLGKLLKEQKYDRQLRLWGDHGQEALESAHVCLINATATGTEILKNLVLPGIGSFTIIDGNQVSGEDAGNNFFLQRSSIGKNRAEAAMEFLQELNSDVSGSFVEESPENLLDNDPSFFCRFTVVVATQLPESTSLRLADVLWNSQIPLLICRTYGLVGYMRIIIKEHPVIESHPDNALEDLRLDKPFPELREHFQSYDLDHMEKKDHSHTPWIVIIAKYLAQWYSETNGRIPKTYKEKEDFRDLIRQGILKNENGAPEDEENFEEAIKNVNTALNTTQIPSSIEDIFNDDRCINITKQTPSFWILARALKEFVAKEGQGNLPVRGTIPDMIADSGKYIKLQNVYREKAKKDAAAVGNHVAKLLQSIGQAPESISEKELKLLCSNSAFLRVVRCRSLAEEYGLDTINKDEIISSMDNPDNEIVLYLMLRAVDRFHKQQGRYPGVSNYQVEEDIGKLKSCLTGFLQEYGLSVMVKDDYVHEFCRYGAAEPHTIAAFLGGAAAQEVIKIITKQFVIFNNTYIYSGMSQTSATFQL
The assay can be described thus: Inhibition of APPBP1-mediated NEDD8 activation at […] after 1.5 hrs by Western blot analysis.

For assay [8], the target named is Ubiquitin-like modifier-activating enzyme 5 (Homo sapiens) (UniProt Q9GZZ9). The assay can be described thus: Inhibition of human recombinant UBA5 assessed as inhibition of […]-UFM1 complex formation at 10 uM after 1.5 hrs by Western blot analysis. In short, it runs like this: as §1
Assay [9] has as its system K562. The assay can be described thus: Inhibition of NAE in human K562 cells assessed as inhibition of NEDD8-cullin complex formation at 1 to 1000 nM after 24 hrs by immunoblotting. The class given is cell-based. In short, it runs like this:
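K562 cells treated with increasing concentrations for 24 h, then harvested. Total cellular protein isolated and NEDD8–cullin conjugates detected by immunoblotting.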

The target in assay [10] is Dual specificity mitogen-activated protein kinase kinase 1 (Homo sapiens) (UniProt Q02750). The assay can be described thus: Inhibition of MEK1 assessed as remaining activity at 0.1 uM by radiolabeled kinase assay relative to control.
Assay [11] deals with Calcium/calmodulin-dependent protein kinase type II subunit beta (Homo sapiens) (UniProt Q13554). The assay can be described thus: Inhibition of CAMK2b assessed as remaining activity at 0.1 uM by radiolabeled kinase assay relative to control.

Active and inactive are the calls of the source. The calls are words filed in the database; no cut-off is given here.

Sequence of Calcium/calmodulin-dependent protein kinase type II subunit beta (Homo sapiens) (Q13554 whole entry): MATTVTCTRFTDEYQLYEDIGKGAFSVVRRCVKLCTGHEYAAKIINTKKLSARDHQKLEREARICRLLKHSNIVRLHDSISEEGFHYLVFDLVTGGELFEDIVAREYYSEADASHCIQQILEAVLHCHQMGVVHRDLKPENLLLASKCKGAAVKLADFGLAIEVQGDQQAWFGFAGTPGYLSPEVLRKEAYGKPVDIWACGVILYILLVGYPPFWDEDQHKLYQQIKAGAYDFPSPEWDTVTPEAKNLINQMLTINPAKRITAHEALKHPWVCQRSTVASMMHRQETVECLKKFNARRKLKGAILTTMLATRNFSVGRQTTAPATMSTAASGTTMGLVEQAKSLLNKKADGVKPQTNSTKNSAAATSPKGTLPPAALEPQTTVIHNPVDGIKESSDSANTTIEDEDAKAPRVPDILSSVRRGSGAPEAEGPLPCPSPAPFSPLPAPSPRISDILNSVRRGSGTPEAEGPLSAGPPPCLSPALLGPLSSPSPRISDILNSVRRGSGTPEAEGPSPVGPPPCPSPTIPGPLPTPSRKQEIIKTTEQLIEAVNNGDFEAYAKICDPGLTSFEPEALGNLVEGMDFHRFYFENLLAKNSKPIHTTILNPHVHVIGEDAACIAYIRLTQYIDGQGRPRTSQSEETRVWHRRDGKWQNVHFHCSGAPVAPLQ
Sequence of Cyclin-dependent kinase 1/cyclin B1 (Homo sapiens) (P06493 whole entry, looked up): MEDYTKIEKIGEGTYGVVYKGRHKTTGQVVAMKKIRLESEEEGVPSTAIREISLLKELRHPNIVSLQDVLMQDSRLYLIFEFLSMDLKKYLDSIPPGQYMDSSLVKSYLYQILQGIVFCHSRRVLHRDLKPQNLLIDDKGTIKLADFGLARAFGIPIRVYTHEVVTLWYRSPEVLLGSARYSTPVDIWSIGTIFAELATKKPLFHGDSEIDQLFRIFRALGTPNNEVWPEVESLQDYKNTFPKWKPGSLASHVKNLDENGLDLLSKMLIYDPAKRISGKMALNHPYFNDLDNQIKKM
Sequence of Cyclin-dependent kinase 1/cyclin B1 (Homo sapiens) (P14635 whole entry, looked up): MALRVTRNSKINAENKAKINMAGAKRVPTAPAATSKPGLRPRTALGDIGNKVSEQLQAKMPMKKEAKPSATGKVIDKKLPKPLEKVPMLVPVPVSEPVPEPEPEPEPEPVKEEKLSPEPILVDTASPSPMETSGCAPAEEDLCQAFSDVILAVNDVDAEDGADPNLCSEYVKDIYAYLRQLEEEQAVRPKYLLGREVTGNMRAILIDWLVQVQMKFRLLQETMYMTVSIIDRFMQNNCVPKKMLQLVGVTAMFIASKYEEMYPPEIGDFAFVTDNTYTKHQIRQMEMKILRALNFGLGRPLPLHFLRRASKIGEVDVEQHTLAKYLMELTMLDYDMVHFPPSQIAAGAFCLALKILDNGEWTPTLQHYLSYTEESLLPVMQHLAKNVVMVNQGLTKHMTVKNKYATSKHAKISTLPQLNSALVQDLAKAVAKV
Sequence of Death-associated protein kinase 1 (Homo sapiens) (P53355 whole entry, looked up): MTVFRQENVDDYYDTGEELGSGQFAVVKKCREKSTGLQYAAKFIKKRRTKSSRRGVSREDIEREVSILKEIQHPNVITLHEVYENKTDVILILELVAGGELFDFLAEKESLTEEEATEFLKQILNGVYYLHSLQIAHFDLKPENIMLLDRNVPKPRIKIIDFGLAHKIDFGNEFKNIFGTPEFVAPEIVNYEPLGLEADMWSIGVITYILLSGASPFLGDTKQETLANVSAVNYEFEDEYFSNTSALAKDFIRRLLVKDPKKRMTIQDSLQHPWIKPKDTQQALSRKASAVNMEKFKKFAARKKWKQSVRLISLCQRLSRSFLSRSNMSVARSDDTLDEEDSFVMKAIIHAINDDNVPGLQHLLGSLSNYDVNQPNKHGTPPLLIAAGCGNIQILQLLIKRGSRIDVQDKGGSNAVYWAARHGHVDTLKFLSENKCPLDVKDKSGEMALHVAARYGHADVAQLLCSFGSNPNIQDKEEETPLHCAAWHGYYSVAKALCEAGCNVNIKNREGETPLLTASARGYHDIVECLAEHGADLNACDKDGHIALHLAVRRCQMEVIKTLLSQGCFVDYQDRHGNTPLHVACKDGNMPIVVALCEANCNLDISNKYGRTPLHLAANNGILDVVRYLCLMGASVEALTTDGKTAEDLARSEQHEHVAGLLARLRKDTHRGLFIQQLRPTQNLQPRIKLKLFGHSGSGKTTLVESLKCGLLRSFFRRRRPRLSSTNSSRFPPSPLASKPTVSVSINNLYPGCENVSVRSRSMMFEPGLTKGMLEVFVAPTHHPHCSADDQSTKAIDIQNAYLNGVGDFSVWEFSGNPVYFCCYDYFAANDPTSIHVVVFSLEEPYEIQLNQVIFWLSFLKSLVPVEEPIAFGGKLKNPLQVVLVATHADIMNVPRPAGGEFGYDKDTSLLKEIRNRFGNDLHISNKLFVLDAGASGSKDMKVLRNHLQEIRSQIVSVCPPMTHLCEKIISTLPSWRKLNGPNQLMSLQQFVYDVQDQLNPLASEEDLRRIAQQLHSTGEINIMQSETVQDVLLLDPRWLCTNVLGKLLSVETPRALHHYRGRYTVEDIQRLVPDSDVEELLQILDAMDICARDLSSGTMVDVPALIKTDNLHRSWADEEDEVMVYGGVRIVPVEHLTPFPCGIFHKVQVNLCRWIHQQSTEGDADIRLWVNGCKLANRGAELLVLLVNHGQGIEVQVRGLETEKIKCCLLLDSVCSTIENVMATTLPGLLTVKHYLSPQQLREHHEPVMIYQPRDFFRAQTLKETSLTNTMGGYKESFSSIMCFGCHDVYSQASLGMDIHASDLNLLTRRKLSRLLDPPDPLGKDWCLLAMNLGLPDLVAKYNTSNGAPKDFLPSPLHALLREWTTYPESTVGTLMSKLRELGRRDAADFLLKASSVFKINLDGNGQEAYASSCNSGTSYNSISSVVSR
Sequence of Ubiquitin-like modifier-activating enzyme 5 (Homo sapiens) (Q9GZZ9 whole entry): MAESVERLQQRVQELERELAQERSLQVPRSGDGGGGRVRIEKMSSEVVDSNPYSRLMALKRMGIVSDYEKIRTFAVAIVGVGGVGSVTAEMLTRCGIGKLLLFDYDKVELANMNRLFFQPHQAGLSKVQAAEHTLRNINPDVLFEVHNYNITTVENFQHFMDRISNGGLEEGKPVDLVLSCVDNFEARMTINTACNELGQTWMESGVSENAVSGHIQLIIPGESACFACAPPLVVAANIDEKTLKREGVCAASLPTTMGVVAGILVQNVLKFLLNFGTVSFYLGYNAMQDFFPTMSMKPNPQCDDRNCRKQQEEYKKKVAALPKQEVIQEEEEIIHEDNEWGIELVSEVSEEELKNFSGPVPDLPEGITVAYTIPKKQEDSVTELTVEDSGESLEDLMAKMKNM
Sequence of Dual specificity mitogen-activated protein kinase kinase 1 (Homo sapiens) (Q02750 whole entry): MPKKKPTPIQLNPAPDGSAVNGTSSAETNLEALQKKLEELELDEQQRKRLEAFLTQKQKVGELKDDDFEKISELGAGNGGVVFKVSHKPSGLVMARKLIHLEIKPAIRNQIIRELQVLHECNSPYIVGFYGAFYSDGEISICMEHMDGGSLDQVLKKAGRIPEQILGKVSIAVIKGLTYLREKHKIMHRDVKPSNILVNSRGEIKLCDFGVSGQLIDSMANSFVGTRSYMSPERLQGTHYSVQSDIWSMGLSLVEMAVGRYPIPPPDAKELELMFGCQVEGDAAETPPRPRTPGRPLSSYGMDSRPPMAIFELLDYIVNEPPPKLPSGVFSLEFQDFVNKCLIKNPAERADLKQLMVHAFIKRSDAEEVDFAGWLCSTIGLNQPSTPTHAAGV

Compound `CCCCCCNc1ncnc2c1ncn2[C@@H]1O[C@H](COS(N)(=O)=O)[C@@H](O)[C@H]1O` came in with an EC50 with K562 [1] of 160 nM. The inhibition in the assay filed under Homo sapiens [2] is greater than 70%. In addition, the inhibition result (in the assay filed under Homo sapiens [3]; in assay [5]; in assay [7]; in the assay with K562 [9]) was “Active” throughout. Besides, the Activity in assay [4] is 88.5%; in [6] it was 114%; in assay [10], 123%; in [11], 101%. Further, the inhibition result in assay [8] was “inactive”.

The EC50 is the midpoint of the concentration-response curve. Lower therefore signals an effect from little substance. One may read the inhibition as the drop in the measured response relative to a control, in per cent.

These data come from ChEMBL document CHEMBL2016531, “Identification of NAE Inhibitors Exhibiting Potent Activity in Leukemia Cells: Exploring the Structural Determinants of NAE Specificity” (ACS Med Chem Lett, 2011).
